What was measured:
Format in all cases: functional, cell-based
PANC-1 = test: Cytotoxicity against human PANC1 cells assessed as inhibition of cell viability after 6 days by MTT assay; settings: PANC-1, 144 h
Outline: (§1)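 Temsirolimus, sunitinib, gemcitabine and 5-fluorouracil served as positive controls.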

[1] = Cytotoxicity against human MiaPaCa cells assessed as inhibition of cell viability after 6 days by MTT assay; settings: MIA PaCa-2, 144 h; outline: as §1
A498 = test: Cytotoxicity against human A498 cells assessed as inhibition of cell viability after 6 days by MTT assay; settings: A498, 144 h; outline: as §1
ACHN = test: Cytotoxicity against human ACHN cells assessed as inhibition of cell viability after 6 days by MTT assay; settings: 144 h; outline: as §1

| SMILES | IC50 (PANC-1) [µM] | IC50 [1] [µM] | IC50 (A498) [µM] | IC50 (ACHN) [µM] |
| --- | --- | --- | --- | --- |
| O=c1[nH]cc(F)c(=O)[nH]1 [FLUOROURACIL] | 50 |  |  |  |
| Nc1ccn([C@@H]2O[C@H](CO)[C@@H](O)C2(F)F)c(=O)n1 [GEMCITABINE] |  | 3 |  |  |
| CC1=C[C@]2(C=C(CO)[C@H]3CC(=O)C(C)=C[C@H]3O2)O[C@H](/C=C(\C)CCC(=O)C(C)C)C1 [PHORBAKETAL E] | 25.3 | 16.7 | 12.5 | 18 |
| CC(=O)O[C@@H]1C[C@@H]2C(CO)=C[C@]3(C=C(C)C[C@@H](/C=C(\C)C/C=C/C(C)(C)OO)O3)O[C@@H]2C=C1C [PHORBAKETAL F] | > 50 | > 50 | > 50 | > 50 |
| CC(=O)O[C@H]1C[C@@H]2C(CO)=C[C@]3(C=C(C)C[C@@H](/C=C(\C)C/C=C/C(C)(C)OO)O3)O[C@@H]2C=C1C [PHORBAKETAL G] | > 50 | > 50 | > 50 | > 50 |
| CC(C)=CCC/C(C)=C/[C@@H]1CC(C)=C[C@]2(C=C(C=O)[C@H]3C[C@@H](O)C(C)=C[C@H]3O2)O1 [PHORBAKETAL H] | > 50 | > 50 | 9.8 | > 50 |
| CC(C)=CCC/C(C)=C/[C@@H]1CC(C)=C[C@]2(C=C(C=O)[C@H]3CC(=O)C(C)=C[C@H]3O2)O1 [PHORBAKETAL I] | 12.8 | 22 | 9 | 22.3 |
| CC(=O)O[C@@H]1C[C@@H]2C(C=O)=C[C@]3(C=C(C)C[C@@H](/C=C(\C)CCC=C(C)C)O3)O[C@@H]2C=C1C [PHORBAKETAL J] | > 50 | > 50 | > 50 | > 50 |
| CC(=O)O[C@H]1C[C@@H]2C(C=O)=C[C@]3(C=C(C)C[C@@H](/C=C(\C)CCC=C(C)C)O3)O[C@@H]2C=C1C [PHORBAKETAL K] | > 50 | > 50 | > 50 | > 50 |
| C=C(C[C@H](O)/C=C(\C)CC/C=C(\C)CCC=C(C)C)[C@H]1CC(=O)C(C)=C[C@H]1O [PHORBIN A] | 7.8 | 5.2 | 4.9 | 10 |
| CCN(CC)CCNC(=O)c1c(C)[nH]c(/C=C2\C(=O)Nc3ccc(F)cc32)c1C [SUNITINIB] |  |  |  | 2.5 |
| CO[C@H]1C[C@@H]2CC[C@@H](C)[C@@](O)(O2)C(=O)C(=O)N2CCCC[C@H]2C(=O)O[C@H]([C@H](C)C[C@@H]2CC[C@@H](OC(=O)C(C)(CO)CO)[C@H](OC)C2)CC(=O)[C@H](C)/C=C(\C)[C@@H](O)[C@@H](OC)C(=O)[C@H](C)C[C@H](C)/C=C/C=C/C=C/1C [TEMSIROLIMUS] |  |  | 0.5 |  |
